In ChEMBL document CHEMBL4373640, “Synthesis and antitumor activity of aza-brazilan derivatives containing imidazolium salt pharmacophores” (Medchemcomm, 2019) one finds IC50 data, which are given here for 34 molecules.

Common to all, as to assay type: functional, cell-based
One test has as its system SW480. Kind of test: Cytotoxicity against human SW480 cells assessed as reduction in cell viability after 48 hrs by MTS assay. The settings on record: SW480, 48 h. The essentials: (§1)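 Cells (5 × 10^3 per well) were plated 12 h before treatment, then exposed continuously to compound for 48 h. MTS was added, with 1–4 h incubation at 37 °C and OD read at 490 nm. IC50 is the concentration cutting OD by 50% versus untreated cells, taken from dose–response curves. Values are the mean of three independent determinations.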
For orientation: Tetrazolium assays rely on reduction of a dye to a coloured formazan, in cell work by metabolically active cells.

The test system of another test is A549. Kind of test: Cytotoxicity against human A549 cells assessed as reduction in cell viability after 48 hrs by MTS assay. The settings on record: A549, 48 h. A digest of the protocol:
as §1

A further test deals with MCF7. Nature of the test: Cytotoxicity against human MCF7 cells assessed as reduction in cell viability after 48 hrs by MTS assay. To be noted: MCF7, 48 h. The essentials:
as §1

Test [1] in a line: Cytotoxicity against human SMMC-7221 cells assessed as reduction in cell viability after 48 hrs by MTS assay. The settings on record: SMMC-7221, 48 h. The essentials: as §1

Where only a bound is given, the exact number is not on record here.

In the case of `COc1cc2c(cc1OC)[C@@H]1c3cccc(OC)c3N(CCCn3c[n+](Cc4ccc(C)cc4)c4cc(C)c(C)cc43)C[C@@H]1C2`, the IC50 in the test on SW480 came out at 2 µM; in the test on A549 it was 4.83 µM; in the test with MCF7 it was 2 µM; in test [1] it was 1.71 µM.
Take `COc1ccc(C(=O)C[n+]2c(C)n(CCC(=O)N3C[C@@H]4Cc5cc(OC)c(OC)cc5[C@@H]4c4cccc(OC)c43)c3ccccc32)cc1`: the IC50 in the test on SW480 was 15.4 µM; with A549, more than 20 µM; in the test on MCF7, more than 20 µM; in test [1], more than 20 µM.
Take `COc1ccc(C(=O)C[n+]2cn(CCCN3C[C@@H]4Cc5ccccc5[C@@H]4c4cccc(OC)c43)c3cc(C)c(C)cc32)cc1`: the IC50 with SW480 was 1.73 µM; in the test on A549, 1.4 µM; in the test with MCF7 it was 1.26 µM; in test [1] it was 1.42 µM.
Take `COc1cccc2c1N(CCCn1cnc3cc(C)c(C)cc31)C[C@@H]1Cc3ccc(Br)cc3[C@H]21`: the IC50 (with SW480; in the test with A549; in the test with MCF7; in test [1]) was more than 20 µM throughout.
Take `COc1cccc2c1N(CCCn1c(C)[n+](Cc3ccc(C)cc3)c3ccccc31)C[C@@H]1Cc3ccccc3[C@H]21`: the IC50 in the test with SW480 amounted to 1.66 µM; in the test with A549, 4.25 µM; with MCF7, 1.47 µM; in test [1], 1.8 µM.
Taken in the same sequence, the figures for `COc1cccc2c1N(CCCn1c[n+](CC(=O)c3ccc4ccccc4c3)c3cc(C)c(C)cc31)C[C@@H]1Cc3ccccc3[C@H]21` were 1.46 µM, 1.47 µM, 0.91 µM and 1.09 µM.
As for `COc1cccc2c1N(CCCn1c[n+](Cc3ccc(C)cc3)c3cc(C)c(C)cc31)C[C@@H]1Cc3ccccc3[C@H]21`, the IC50 in the test with SW480 was 0.56 µM; with A549 it was 1.51 µM; with MCF7, 0.67 µM; in test [1], 0.66 µM.
`COc1cccc2c1N(C(=O)CCn1c[n+](CC(=O)c3ccc4ccccc4c3)c3cc(C)c(C)cc31)C[C@@H]1Cc3ccc(Br)cc3[C@H]21`: the IC50 in the test with SW480 was determined as 1.83 µM; in the test with A549, 1.11 µM; with MCF7, 1.22 µM; in test [1], 1 µM.
Consider `COc1cccc2c1N(C(=O)CCn1c(C)[n+](CC(=O)c3ccc4ccccc4c3)c3ccccc31)C[C@@H]1Cc3ccccc3[C@H]21`, for which the IC50 was determined as 1.44 µM in the test on SW480, 4.71 µM in the test with A549, 1.46 µM with MCF7 and 1.51 µM in test [1].
Consider `COc1cccc2c1N(CCCn1c(C)[n+](Cc3ccc(C)cc3)c3ccccc31)C[C@@H]1Cc3ccc(Br)cc3[C@H]21`, for which the IC50 in the test with SW480 is 1.62 µM; with A549, 1.42 µM; in the test with MCF7, 1.08 µM; in test [1], 0.98 µM.
Consider `COc1cccc2c1N(CCCn1c(C)nc3ccccc31)C[C@@H]1Cc3ccc(Br)cc3[C@H]21`, for which the IC50 (in the test with SW480; in the test with A549; with MCF7; in test [1]) was more than 20 µM each time.
In the case of `COc1ccc(C(=O)C[n+]2c(C)n(CCCN3C[C@@H]4Cc5cc(OC)c(OC)cc5[C@@H]4c4cccc(OC)c43)c3ccccc32)cc1`, the IC50 in the test with SW480 came to 2.34 µM; in the test on A549 it was 14.4 µM; in the test on MCF7, 3.36 µM; in test [1], 5.36 µM.
On the same counts, the results for `COc1cc2c(cc1OC)[C@@H]1c3cccc(OC)c3N(CCCn3c[n+](CC(=O)c4ccc5ccccc5c4)c4cc(C)c(C)cc43)C[C@@H]1C2` are 1.38 µM, 4.91 µM, 1.12 µM and 1.71 µM.
With `COc1cccc2c1N(CCCn1c(C)[n+](CC(=O)c3ccc4ccccc4c3)c3ccccc31)C[C@@H]1Cc3ccccc3[C@H]21`, the IC50 was 1.8 µM in the test with SW480, 5.32 µM in the test on A549, 1.36 µM with MCF7 and 2.01 µM in test [1].
On to `COc1cc2c(cc1OC)[C@@H]1c3cccc(OC)c3N(C(=O)CCn3cnc4cc(C)c(C)cc43)C[C@@H]1C2`, for which the IC50 (with SW480; in the test on A549; in the test with MCF7; in test [1]) was more than 20 µM each time.
As for `COc1cccc2c1N(C(=O)CCn1c[n+](Cc3ccc4ccccc4c3)c3cc(C)c(C)cc31)C[C@@H]1Cc3ccccc3[C@H]21`, the IC50 with SW480 turned out to be 0.97 µM; in the test on A549, 2.58 µM; in the test with MCF7, 0.93 µM; in test [1], 1.03 µM.
Taken in the same sequence, the figures for `COc1cccc2c1N(CCCn1c[n+](CC(=O)c3ccc4ccccc4c3)c3cc(C)c(C)cc31)C[C@@H]1Cc3ccc(Br)cc3[C@H]21` were 4.26 µM, 3.48 µM, 1.58 µM and 1.35 µM.
On the same counts, the results for `COc1cc2c(cc1OC)[C@@H]1c3cccc(OC)c3N(CCCn3c(C)[n+](Cc4ccc(C)cc4)c4ccccc43)C[C@@H]1C2` are 3.51 µM, 14.4 µM, 5.54 µM and 6.49 µM.
Taken in the same sequence, the figures for `COc1cccc2c1N(CCCn1c[n+](Cc3ccc4ccccc4c3)c3cc(C)c(C)cc31)C[C@@H]1Cc3ccccc3[C@H]21` were 0.93 µM, 1.51 µM, 0.91 µM and 0.85 µM.
As to `COc1cccc2c1N(C(=O)CCn1cnc3cc(C)c(C)cc31)C[C@@H]1Cc3ccccc3[C@H]21`, the IC50 (with SW480; in the test on A549; with MCF7; in test [1]) was more than 20 µM throughout.
As for `COc1cccc2c1N(C(=O)CCn1c(C)nc3ccccc31)C[C@@H]1Cc3ccccc3[C@H]21`, the IC50 (in the test with SW480; with A549; in the test on MCF7; in test [1]) was more than 20 µM throughout.
For the molecule `COc1cccc2c1N(C(=O)CCn1c[n+](CC(=O)c3ccc4ccccc4c3)c3cc(C)c(C)cc31)C[C@@H]1Cc3ccccc3[C@H]21`, the IC50 came out at 1.35 µM with SW480, 1.99 µM with A549, 1.01 µM with MCF7 and 1.12 µM in test [1].
As for `COc1ccc(C(=O)C[n+]2c(C)n(CCCN3C[C@@H]4Cc5ccccc5[C@@H]4c4cccc(OC)c43)c3ccccc32)cc1`, the IC50 came to 1.27 µM in the test on SW480, 3.65 µM with A549, 0.4 µM with MCF7 and 1.32 µM in test [1].
Taken in the same sequence, the figures for `COc1cc2c(cc1OC)[C@@H]1c3cccc(OC)c3N(C(=O)CCn3c(C)nc4ccccc43)C[C@@H]1C2` were more than 20 µM, more than 20 µM, more than 20 µM and more than 20 µM.
Consider `COc1cc2c(cc1OC)[C@@H]1c3cccc(OC)c3N(CCCn3c(C)nc4ccccc43)C[C@@H]1C2`, for which the IC50 (in the test on SW480; with A549; with MCF7; in test [1]) was more than 20 µM each time.
As for `COc1cc2c(cc1OC)[C@@H]1c3cccc(OC)c3N(CCCn3cnc4cc(C)c(C)cc43)C[C@@H]1C2`, the IC50 (in the test with SW480; in the test with A549; in the test with MCF7; in test [1]) was more than 20 µM in each case.
Turning to `COc1cc2c(cc1OC)[C@@H]1c3cccc(OC)c3N(C(=O)CCn3c(C)[n+](CC(=O)c4ccc5ccccc5c4)c4ccccc43)C[C@@H]1C2`, the IC50 in the test on SW480 amounted to 3.79 µM; in the test with A549, 9.29 µM; with MCF7 it was 4.67 µM; in test [1] it was 6.53 µM.
Taken in the same sequence, the figures for `COc1cccc2c1N(CCCn1c[n+](Cc3ccc4ccccc4c3)c3cc(C)c(C)cc31)C[C@@H]1Cc3ccc(Br)cc3[C@H]21` were 3.92 µM, 5.62 µM, 0.84 µM and 2.16 µM.
For the molecule `COc1cc2c(cc1OC)[C@@H]1c3cccc(OC)c3N(CCCn3c(C)[n+](Cc4ccc5ccccc5c4)c4ccccc43)C[C@@H]1C2`, the IC50 in the test with SW480 was 1.5 µM; in the test with A549, 1.53 µM; in the test with MCF7, 1.07 µM; in test [1], 1.13 µM.
Consider `COc1cccc2c1N(C(=O)CCn1c(C)[n+](Cc3ccc4ccccc4c3)c3ccccc31)C[C@@H]1Cc3ccccc3[C@H]21`, for which the IC50 in the test on SW480 was 0.77 µM; in the test on A549, 3.68 µM; in the test with MCF7 it was 0.96 µM; in test [1] it was 1.45 µM.
Regarding `COc1ccc(C(=O)C[n+]2cn(CCCN3C[C@@H]4Cc5cc(OC)c(OC)cc5[C@@H]4c4cccc(OC)c43)c3cc(C)c(C)cc32)cc1`, the IC50 came to 1.8 µM in the test with SW480, 8.27 µM with A549, 2.14 µM with MCF7 and 4.5 µM in test [1].
Take `COc1cc2c(cc1OC)[C@@H]1c3cccc(OC)c3N(CCCn3c[n+](Cc4ccc5ccccc5c4)c4cc(C)c(C)cc43)C[C@@H]1C2`: the IC50 with SW480 was found to be 1.62 µM; in the test on A549, 5.83 µM; in the test with MCF7 it was 1.49 µM; in test [1], 1.82 µM.
`COc1cccc2c1N(C(=O)CCn1c(C)[n+](CC(=O)c3ccc4ccccc4c3)c3ccccc31)C[C@@H]1Cc3ccc(Br)cc3[C@H]21`: the IC50 came out at 1.75 µM in the test on SW480, 2.63 µM with A549, 1.43 µM in the test on MCF7 and 1.58 µM in test [1].
For `COc1ccc(C(=O)C[n+]2c(C)n(CCC(=O)N3C[C@@H]4Cc5ccccc5[C@@H]4c4cccc(OC)c43)c3ccccc32)cc1`, the IC50 was found to be 2.65 µM with SW480, 10.6 µM in the test with A549, 3.12 µM in the test on MCF7 and 4.62 µM in test [1].

As usually defined, the IC50 is the concentration at which inhibition is half-maximal.
